Experimental data published in the M2OR odorant receptor database.
Numbering of substitutions follows the chain as printed.

Columns and labels:
Conditions in all cases: stereoisomer not certain
OR4D2 = tested on: OR4D2
Outline: (§1)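 Whether a receptor–molecule pair is responsive (active) rests on the original authors' judgment that its measured signal was statistically different from baseline. Pairs without that judgment are non-responsive (inactive). Sources used varied assay methods, commonly transient luciferase assays in mammalian cell lines.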

OR4D5 (Homo sapiens) = OR4D5 (Homo sapiens) (UniProt Q8NGN0)
Outline: as §1

OR4D6 (Homo sapiens) = OR4D6 (Homo sapiens) (UniProt Q8NGJ1)
Outline: as §1

OR4D6 = tested on: OR4D6
Outline: as §1

OR4D9 (Homo sapiens) = OR4D9 (Homo sapiens) (UniProt Q8NGE8)
Outline: as §1

OR4E2 (Homo sapiens) = molecular target: T1, OR4E2 (Homo sapiens) (UniProt Q8NGC2)
T1 sequence (whole entry): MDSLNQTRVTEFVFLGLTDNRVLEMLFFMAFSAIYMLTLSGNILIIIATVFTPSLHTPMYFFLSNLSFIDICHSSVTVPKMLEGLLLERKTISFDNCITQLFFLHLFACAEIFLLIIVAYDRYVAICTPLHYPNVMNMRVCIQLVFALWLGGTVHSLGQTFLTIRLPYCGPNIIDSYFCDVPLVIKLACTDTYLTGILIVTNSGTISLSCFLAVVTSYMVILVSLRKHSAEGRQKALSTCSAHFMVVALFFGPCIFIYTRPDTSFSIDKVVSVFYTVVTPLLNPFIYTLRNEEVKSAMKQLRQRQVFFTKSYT
Outline: as §1

OR4E2 A119T = tested on: T2, OR4E2 A119T
T2 sequence (whole entry): T1 sequence (whole entry) with V118M, A119T, Q234R
Outline: as §1

OR4E2 = tested on: T3, OR4E2
T3 sequence (whole entry): T1 sequence (whole entry) with V118M, Q234R
Outline: as §1

OR4F15 (Homo sapiens) = molecular target: T4, OR4F15 (Homo sapiens) (UniProt Q8NGB8)
T4 sequence (whole entry): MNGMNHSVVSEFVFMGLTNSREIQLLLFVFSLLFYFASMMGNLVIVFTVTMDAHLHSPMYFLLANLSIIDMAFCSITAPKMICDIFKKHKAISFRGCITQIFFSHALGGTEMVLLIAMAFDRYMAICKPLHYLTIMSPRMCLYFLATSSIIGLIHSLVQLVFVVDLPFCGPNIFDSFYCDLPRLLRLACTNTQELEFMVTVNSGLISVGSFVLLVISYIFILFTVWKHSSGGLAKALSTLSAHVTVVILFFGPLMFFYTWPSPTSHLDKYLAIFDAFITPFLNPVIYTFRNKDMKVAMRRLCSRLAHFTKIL
Outline: as §1

OR4F17 (Homo sapiens) = molecular target: T5, OR4F17 (Homo sapiens) (UniProt Q8NGA8)
T5 sequence (whole entry): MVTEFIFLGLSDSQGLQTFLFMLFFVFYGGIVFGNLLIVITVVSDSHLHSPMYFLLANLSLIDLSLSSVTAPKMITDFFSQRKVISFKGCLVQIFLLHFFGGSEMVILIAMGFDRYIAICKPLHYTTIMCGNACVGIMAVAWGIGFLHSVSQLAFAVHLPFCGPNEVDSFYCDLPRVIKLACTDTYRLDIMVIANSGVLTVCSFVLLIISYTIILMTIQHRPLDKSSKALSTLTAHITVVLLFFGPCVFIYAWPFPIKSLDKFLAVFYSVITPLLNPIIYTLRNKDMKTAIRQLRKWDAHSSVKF
Outline: as §1

OR4F21 (Homo sapiens) = molecular target: T6, OR4F21 (Homo sapiens) (UniProt O95013)
T6 sequence (whole entry): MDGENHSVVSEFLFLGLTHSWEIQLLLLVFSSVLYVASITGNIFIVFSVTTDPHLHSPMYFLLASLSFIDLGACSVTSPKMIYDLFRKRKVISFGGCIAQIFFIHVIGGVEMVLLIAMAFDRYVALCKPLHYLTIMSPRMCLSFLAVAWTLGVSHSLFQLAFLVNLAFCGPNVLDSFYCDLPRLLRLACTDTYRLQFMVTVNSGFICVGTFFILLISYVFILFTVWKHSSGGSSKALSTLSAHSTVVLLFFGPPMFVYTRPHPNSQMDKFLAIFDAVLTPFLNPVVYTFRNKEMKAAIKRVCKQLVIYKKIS
Outline: as §1

OR4F3 (Homo sapiens) = molecular target: T7, OR4F3 (Homo sapiens) (UniProt Q6IEY1)
T7 sequence (whole entry): T6 sequence (whole entry) with F44L, I107V, K310R
Outline: as §1

OR4F4 (Homo sapiens) = molecular target: T8, OR4F4 (Homo sapiens) (UniProt Q96R69)
T8 sequence (whole entry): T5 sequence (whole entry) with G15E, R221C, Q293R
Outline: as §1

OR4F5 (Homo sapiens) = molecular target: T9, OR4F5 (Homo sapiens) (UniProt Q8NH21)
T9 sequence (whole entry): T5 sequence (whole entry) with G15E, A141T, P160L
Outline: as §1

OR4F5 T141A Q293R = tested on: T10, OR4F5 T141A Q293R
T10 sequence (whole entry): T5 sequence (whole entry) with G15E, P160L, Q293R
Outline: as §1

OR4F6 (Homo sapiens) = molecular target: T11, OR4F6 (Homo sapiens) (UniProt Q8NGB9)
T11 sequence (whole entry): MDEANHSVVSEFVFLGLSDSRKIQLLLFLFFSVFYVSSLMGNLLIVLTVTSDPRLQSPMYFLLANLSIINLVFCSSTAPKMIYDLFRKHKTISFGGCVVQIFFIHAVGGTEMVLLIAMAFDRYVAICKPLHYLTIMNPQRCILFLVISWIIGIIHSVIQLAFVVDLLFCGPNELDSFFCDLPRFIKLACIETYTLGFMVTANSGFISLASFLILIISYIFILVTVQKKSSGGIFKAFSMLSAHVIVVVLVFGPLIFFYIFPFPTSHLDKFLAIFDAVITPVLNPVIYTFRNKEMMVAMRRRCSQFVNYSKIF
Outline: as §1

OR4K1 (Homo sapiens) = molecular target: T12, OR4K1 (Homo sapiens) (UniProt Q8NGD4)
T12 sequence (whole entry): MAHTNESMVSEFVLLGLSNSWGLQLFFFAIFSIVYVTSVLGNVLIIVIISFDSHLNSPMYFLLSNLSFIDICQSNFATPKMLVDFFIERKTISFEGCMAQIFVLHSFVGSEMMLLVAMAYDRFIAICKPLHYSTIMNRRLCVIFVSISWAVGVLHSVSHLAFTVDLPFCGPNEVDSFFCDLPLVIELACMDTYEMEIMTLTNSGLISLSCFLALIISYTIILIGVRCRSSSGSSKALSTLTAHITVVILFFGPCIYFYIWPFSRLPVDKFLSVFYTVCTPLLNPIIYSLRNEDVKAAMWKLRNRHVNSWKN
Outline: as §1

OR4F3 R310K = tested on: OR4F3 R310K
Outline: as §1

OR4F3 V107I = tested on: OR4F3 V107I
Outline: as §1

OR4E1 (Homo sapiens) = OR4E1 (Homo sapiens) (UniProt P0C645)
Outline: as §1

Measured: odorant receptor agonist call;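 further: active if original authors judged signal statistically different from baseline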

Sequence of OR4D6 (as listed by the source): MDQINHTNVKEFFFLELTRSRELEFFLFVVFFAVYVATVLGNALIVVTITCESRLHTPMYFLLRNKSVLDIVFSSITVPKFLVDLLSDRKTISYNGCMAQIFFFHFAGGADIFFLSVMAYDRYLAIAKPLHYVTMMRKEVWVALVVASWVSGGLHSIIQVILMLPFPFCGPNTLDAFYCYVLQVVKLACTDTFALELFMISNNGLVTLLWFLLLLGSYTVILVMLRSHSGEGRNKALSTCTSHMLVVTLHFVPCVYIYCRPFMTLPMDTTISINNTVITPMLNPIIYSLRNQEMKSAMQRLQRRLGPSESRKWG
Sequence of OR4D9 (Homo sapiens) (Q8NGE8 whole entry): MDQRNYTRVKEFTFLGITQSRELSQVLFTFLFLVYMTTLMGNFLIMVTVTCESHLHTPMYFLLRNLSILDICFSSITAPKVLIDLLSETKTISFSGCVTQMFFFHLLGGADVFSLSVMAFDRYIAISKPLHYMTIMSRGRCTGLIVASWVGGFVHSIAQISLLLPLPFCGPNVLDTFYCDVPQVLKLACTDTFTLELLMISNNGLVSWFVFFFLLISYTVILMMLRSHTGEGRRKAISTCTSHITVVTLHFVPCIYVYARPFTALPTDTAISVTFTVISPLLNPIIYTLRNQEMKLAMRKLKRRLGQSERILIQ
Sequence of OR4D2 (as listed by the source): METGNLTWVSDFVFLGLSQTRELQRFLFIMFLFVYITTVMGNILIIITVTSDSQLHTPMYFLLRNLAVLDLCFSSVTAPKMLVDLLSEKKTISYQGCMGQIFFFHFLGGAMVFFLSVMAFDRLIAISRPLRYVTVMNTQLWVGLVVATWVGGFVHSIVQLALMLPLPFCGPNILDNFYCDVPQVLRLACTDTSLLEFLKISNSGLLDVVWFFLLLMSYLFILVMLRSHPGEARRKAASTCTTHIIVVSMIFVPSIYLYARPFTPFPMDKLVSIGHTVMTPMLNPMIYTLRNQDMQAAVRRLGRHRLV
Sequence of OR4D6 (Homo sapiens) (Q8NGJ1 whole entry): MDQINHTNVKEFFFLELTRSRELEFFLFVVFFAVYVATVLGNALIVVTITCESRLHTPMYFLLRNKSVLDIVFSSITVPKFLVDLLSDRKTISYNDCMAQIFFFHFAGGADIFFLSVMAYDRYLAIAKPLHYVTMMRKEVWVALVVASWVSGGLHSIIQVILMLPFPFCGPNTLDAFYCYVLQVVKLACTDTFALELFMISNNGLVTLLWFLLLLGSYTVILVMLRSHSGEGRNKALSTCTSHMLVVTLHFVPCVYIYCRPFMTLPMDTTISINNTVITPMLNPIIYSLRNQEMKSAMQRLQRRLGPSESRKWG
Sequence of OR4D5 (Homo sapiens) (Q8NGN0 whole entry): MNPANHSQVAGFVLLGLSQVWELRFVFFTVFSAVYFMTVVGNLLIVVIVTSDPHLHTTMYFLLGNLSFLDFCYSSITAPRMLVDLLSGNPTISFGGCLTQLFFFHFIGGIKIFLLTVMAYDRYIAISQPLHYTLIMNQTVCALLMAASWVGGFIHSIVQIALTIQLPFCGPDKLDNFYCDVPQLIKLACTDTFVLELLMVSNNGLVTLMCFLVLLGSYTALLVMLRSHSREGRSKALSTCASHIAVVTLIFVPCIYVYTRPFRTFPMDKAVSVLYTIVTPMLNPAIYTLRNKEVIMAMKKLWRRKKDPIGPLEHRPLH
Sequence of OR4E1 (Homo sapiens) (P0C645 whole entry): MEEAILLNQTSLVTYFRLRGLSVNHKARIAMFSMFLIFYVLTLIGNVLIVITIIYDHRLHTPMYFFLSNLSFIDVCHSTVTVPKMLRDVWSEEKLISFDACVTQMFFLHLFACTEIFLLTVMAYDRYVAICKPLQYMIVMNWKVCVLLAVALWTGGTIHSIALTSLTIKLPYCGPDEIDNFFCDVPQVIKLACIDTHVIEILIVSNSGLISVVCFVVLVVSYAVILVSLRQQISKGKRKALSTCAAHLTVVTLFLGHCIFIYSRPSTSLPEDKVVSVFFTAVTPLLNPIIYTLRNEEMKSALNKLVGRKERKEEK
Sequence of OR4F3 V107I (as listed by the source, stated change not applied): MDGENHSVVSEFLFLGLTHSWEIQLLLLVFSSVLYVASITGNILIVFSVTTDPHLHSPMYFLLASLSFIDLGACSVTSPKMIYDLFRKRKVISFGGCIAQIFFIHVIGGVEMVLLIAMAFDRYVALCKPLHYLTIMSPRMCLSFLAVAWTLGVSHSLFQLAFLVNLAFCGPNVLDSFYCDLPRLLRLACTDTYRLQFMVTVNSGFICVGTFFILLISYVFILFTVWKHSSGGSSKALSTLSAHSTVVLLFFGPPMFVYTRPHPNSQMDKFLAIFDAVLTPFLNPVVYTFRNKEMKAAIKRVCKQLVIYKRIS
Sequence of OR4F3 R310K (as listed by the source, stated change not applied): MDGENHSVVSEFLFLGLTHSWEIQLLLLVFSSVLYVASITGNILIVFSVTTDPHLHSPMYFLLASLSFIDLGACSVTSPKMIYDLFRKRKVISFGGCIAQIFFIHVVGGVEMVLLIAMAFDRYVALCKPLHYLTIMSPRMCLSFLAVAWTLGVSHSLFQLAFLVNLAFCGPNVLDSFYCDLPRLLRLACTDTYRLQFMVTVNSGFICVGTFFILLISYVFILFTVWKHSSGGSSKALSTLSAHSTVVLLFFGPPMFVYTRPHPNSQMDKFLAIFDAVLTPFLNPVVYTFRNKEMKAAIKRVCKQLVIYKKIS

Cc1cnc(C)c(C)n1
not listed: OR4F3 R310K | OR4F3 V107I | OR4E1 (Homo sapiens)
inactive: all other assays above

CCCCCCC=CCCC=O
not listed: OR4E2 A119T | OR4E1 (Homo sapiens)
inactive: all other assays above

CCCC(S)CCOC(C)=O (centres undefined)
not listed: OR4F3 R310K | OR4F3 V107I | OR4E1 (Homo sapiens)
inactive: all other assays above

CCCCCC(=O)C(C)C(C)=O (centres undefined)
not listed: OR4D2 | OR4D6 | OR4E2 A119T | OR4E2 | OR4F5 T141A Q293R | OR4F3 R310K | OR4F3 V107I | OR4E1 (Homo sapiens)
inactive: all other assays above

CC1=C(O)C(=O)C(C)O1 (centres undefined)
not listed: OR4F3 R310K | OR4F3 V107I | OR4E1 (Homo sapiens)
inactive: all other assays above

CC(=O)c1c(C)c([N+](=O)[O-])c(C(C)(C)C)c([N+](=O)[O-])c1C
not listed: OR4D2 | OR4D6 | OR4E2 A119T | OR4E2 | OR4F5 T141A Q293R | OR4F3 R310K | OR4F3 V107I
inactive: all other assays above

CC(C)=CCCC(C)=CCO
inactive: OR4E2

CC1CCCCCCCCCCCCC(=O)C1 (centres undefined)
not listed: OR4D2 | OR4D6 | OR4E2 A119T | OR4E2 | OR4F5 T141A Q293R | OR4F3 R310K | OR4F3 V107I
inactive: all other assays above

CCC1OC(C)=C(O)C1=O (centres undefined)
not listed: OR4F3 R310K | OR4F3 V107I | OR4E1 (Homo sapiens)
inactive: all other assays above

CC1=NC(C)C(C)S1 (centres undefined)
not listed: OR4F3 R310K | OR4F3 V107I | OR4E1 (Homo sapiens)
inactive: all other assays above

CC1=C(O)C(=O)OC1C (centres undefined)
not listed: OR4F3 R310K | OR4F3 V107I | OR4E1 (Homo sapiens)
inactive: all other assays above

CCC(S)C(C)CO (centres undefined)
not listed: OR4D2 | OR4D6 | OR4E2 A119T | OR4E2 | OR4F5 T141A Q293R | OR4F3 R310K | OR4F3 V107I | OR4E1 (Homo sapiens)
inactive: all other assays above

CCCCC(S)C(C)CO (centres undefined)
not listed: OR4D2 | OR4D6 | OR4E2 A119T | OR4E2 | OR4F5 T141A Q293R | OR4F3 R310K | OR4F3 V107I | OR4E1 (Homo sapiens)
inactive: all other assays above

CC(CO)CS (centres undefined)
not listed: OR4D2 | OR4D6 | OR4E2 A119T | OR4E2 | OR4F5 T141A Q293R | OR4F3 R310K | OR4F3 V107I | OR4E1 (Homo sapiens)
inactive: all other assays above

CCC1OC(=O)C(O)=C1C (centres undefined)
not listed: OR4F3 R310K | OR4F3 V107I | OR4E1 (Homo sapiens)
inactive: all other assays above

CCCCCC(S)C(C)CO (centres undefined)
not listed: OR4D2 | OR4D6 | OR4E2 A119T | OR4E2 | OR4F5 T141A Q293R | OR4F3 R310K | OR4F3 V107I | OR4E1 (Homo sapiens)
inactive: all other assays above
